MEKK3 PB1 HTS = MEKK3-MEK5 PB1 interaction, increase or decrease; Q99759; bead-based flow cytometry, Alexa488-MEK5 binding to MEKK3; actives lie on both sides; 0 = blocked by unlabeled MEK5, 100 = vehicle; binding response (% of control), % at 10 µM; actives 1.4% (n = 290,000); AID 1529;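 active = binding response more than 3 SD above or below the average of its plate-row segment, actives on both sides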;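 also: Alexa488 bead fluorescence after subtracting the streptavidin-only scavenger bead signal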
ABCB1 inh = inhibitors of human ABCB1 transporter, ABCG2 counter-screen. P08183. CCRF-Adr cells, JC-1 efflux, flow cytometry. inhibition, % at 6.6 µM. actives 0.067% (n = 190,000). AID 1326; in the data active = inhibition above about 40%;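 also: higher value means more JC-1 retained so stronger ABCB1 efflux block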
MEKK2 mut-MEK5 = signal of MEK5 binding to mutant human MEKK2 PB1 domain; percent response, % at 10 µM; actives 0.35% (n = 290,000); bead flow cytometry, Alexa488-MEK5 binding to MEKK2 mutant; in the data active = percent response above about 24%, passing the limit was not always enough
WT yeast gro inh = growth inhibition of WT yeast, mitochondrial fusion screen; inhibition, % at 10 µM; actives 2.1% (n = 190,000); mitochondrial fusion phenotypic screen, WT strain; in the data active = inhibition above about 58%; tested in S. cerevisiae
MEKK2wt PB1 HTS = raises or lowers MEK5 binding to wildtype human MEKK2 PB1 domain; actives 1.1% (n = 290,000); binding response (% of control), % at 10 µM; AID 1531; Q9Y2U5; bead flow cytometry, Alexa488-MEK5 binding to MEKK2 WT; actives lie on both sides; in the data active = binding response below about 67% or above about 130%
ABCG2 inh = blocks JC-1 efflux by human ABCG2 transporter | IgMXP3 cells, flow cytometry | inhibition, % at 6.6 µM | actives 0.1% (n = 190,000) | AID 1325;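 active = inhibition above 80%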
Target sequence (Q9UNQ0 whole entry, looked up): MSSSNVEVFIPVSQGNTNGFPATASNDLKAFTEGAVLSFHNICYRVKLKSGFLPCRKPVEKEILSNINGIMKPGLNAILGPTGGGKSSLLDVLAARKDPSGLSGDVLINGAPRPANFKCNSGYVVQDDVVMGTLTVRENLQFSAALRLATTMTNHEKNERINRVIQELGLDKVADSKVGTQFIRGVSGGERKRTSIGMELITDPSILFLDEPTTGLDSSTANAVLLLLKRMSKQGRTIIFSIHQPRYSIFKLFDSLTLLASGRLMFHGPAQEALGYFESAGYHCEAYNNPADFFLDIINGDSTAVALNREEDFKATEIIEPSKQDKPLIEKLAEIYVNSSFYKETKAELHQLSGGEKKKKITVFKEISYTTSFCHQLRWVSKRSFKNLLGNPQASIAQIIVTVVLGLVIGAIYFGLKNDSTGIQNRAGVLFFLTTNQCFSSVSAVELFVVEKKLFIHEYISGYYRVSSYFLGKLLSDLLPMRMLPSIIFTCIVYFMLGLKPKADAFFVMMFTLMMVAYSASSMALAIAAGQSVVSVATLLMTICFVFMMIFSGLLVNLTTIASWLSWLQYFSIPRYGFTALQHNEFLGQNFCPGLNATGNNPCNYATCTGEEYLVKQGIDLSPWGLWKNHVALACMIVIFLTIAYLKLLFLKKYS
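Test system: ABCG2 IgMXP3 and barcoded ABCB1 CCRF-Adr cell mix; Schedule: cells with compound and JC-1, 10 min at 25 °C, rotating, no wash; Technique: flow cytometry of retained JC-1 fluorescence; Measure: % inhibition of efflux relative to nicardipine and DMSO; Controls: nicardipine high and DMSO low controls.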
A number is an active result; i = inactive; nt = no result given. Most compounds without a hit are left out; they make up all but 3.5% or so of the library.

SMILES | MEKK3 PB1 HTS | ABCB1 inh | MEKK2 mut-MEK5 | WT yeast gro inh | MEKK2wt PB1 HTS | ABCG2 inh
Cc1ccc(C)c(Sc2ccc(NC(=O)CCl)cc2)c1 | i | i | i | 69 | i | i
COc1ccc(NS(=O)(=O)c2ccc3oc(Nc4ccc5c(c4)OCCO5)nc3c2)cc1 | i | i | i | 73.2 | i | i
COc1ccc(-c2noc(CSc3nnc(Cc4ccccc4)n3-c3ccc(Cl)cc3)n2)cc1 | i | i | i | 60 | i | i
CN1CCc2c(sc(/N=C/c3cc(C(C)(C)C)ccc3O)c2C#N)C1 | i | nt | i | nt | i | nt
COC(=O)[C@H](Cc1ccccc1)NC(=O)O[C@H]1C(=O)c2ccc(OC)cc2O[C@@H]1c1ccc2c(c1)OCO2 | i | i | i | 62 | i | i
CCOC(=O)c1ccc(NC(=S)NCCc2ccccc2F)cc1 | i | i | i | 58 | i | i
CCCCN(C)CC(O)Cn1cc(/C=C/C(=O)c2cccs2)c2ccccc21 (configuration not stated) | i | i | i | i | i | i
Cc1ccc(C(=O)NCCc2sc(C)nc2C)cc1 | i | i | i | i | i | i
COc1ccc(CN2C(=NC(=O)C3CCCCC3)SC3CS(=O)(=O)CC32)cc1 (configuration not stated) | i | nt | i | nt | i | nt
CN(C)c1ccc(O)c2c1CC1CC3[C@@H](N(C)C)C(=O)C(C(N)=O)=C(O)[C@]3(O)C(=O)C1=C2O (some centres not stated) | i | i | i | 60 | i | i
CN(CCO)C(=O)C(c1ccccc1)c1ccccc1 | i | nt | i | nt | i | nt
CC(NS(=O)(=O)c1ccc2c(c1)C(=O)c1cc(S(=O)(=O)NC(C)C(=O)O)ccc1-2)C(=O)O (configuration not stated) | i | nt | i | nt | i | nt
CC(Oc1ccccc1)C(=O)Nc1nnc(C2CCCCC2)s1 (configuration not stated) | i | i | i | i | i | i
O=S(=O)(Nc1cccc(-c2nc3cccnc3s2)c1)c1ccc2c(c1)OCCO2 | i | i | i | 68 | i | i
O=C(c1cc2ccccc2o1)N(C1CC1)C1(C(=O)Nc2ccccc2)CCCC1 | i | i | i | 72 | i | i
CN(C(=S)Nc1ccc(Oc2ccccc2)cc1)C1CCCCC1 | i | i | i | 68 | i | i
CN(C)CCN(C(=O)c1ccc2ccccc2c1)c1nc2ccc(Br)cc2s1 | i | nt | i | nt | 144.0 | nt
[NH-]c1ncnc2c1N=C[N+]2=CC=CCO | i | nt | i | nt | i | nt
Cc1ccc(S(=O)(=O)Nc2ccc(C(=O)N3CCOCC3)cc2)cc1 | i | nt | i | nt | i | nt
Cc1nc(=O)c(-c2ccccc2)c(C)n1CCCCCC(=O)O | i | i | i | 83 | i | i
CCNc1nc(CN2CCCCC2)nc2scc(-c3ccccc3)c12 | i | i | i | i | i | i
O=C1c2ccccc2NC2(CCCC2)N1O | i | i | i | i | i | i
CCC1=NN(C(=O)CCc2ccccc2)C(O)(C(F)(F)F)C1 (configuration not stated) | i | i | i | i | i | i
O=C(COC(=O)c1ccccc1[N+](=O)[O-])c1ccc(C2CCCCC2)cc1 | i | i | i | 59.7 | i | i
Cn1c(/C=C/c2ccccc2)nc2ccccc21 | i | i | i | 67 | i | i
SMILES | MEKK3 PB1 HTS | ABCB1 inh | MEKK2 mut-MEK5 | WT yeast gro inh | MEKK2wt PB1 HTS | ABCG2 inh
O=C(CCc1c[nH]c2ccccc12)NC1CC1 | i | i | i | nt | i | i
CC(C)[C@H](NC(=O)N1c2ccccc2NC(=O)[C@@H]1C(C)C)C(=O)N[C@H](Cc1ccccc1)C(=O)O | i | nt | i | nt | i | nt
CCOC(=O)CNC(=O)c1sc(NC(=O)/C=C/c2ccccc2)nc1C | i | nt | i | nt | i | nt
C=CCN(C(=O)c1cccc(S(=O)(=O)N2CCN(C)CC2)c1)c1nc(-c2ccccc2)cs1 | i | i | i | 59.1 | i | i
C=CCNC(=O)/C(C#N)=C/c1ccccc1[N+](=O)[O-] | i | i | i | i | 4.0 | i
Cc1cccc(N2C(=O)CC(c3ccc(F)cc3)C3=C2COC3=O)c1 (configuration not stated) | i | i | i | i | i | i
O=C(Nc1ccccc1)c1cc2n(n1)C(C(F)(F)F)CC(C1CC1)N2 (configuration not stated) | i | i | i | i | i | i

Compound activity: PubChem BioAssay, several laboratories
